Data as given in ChEMBL document CHEMBL1123566, “Synthesis and cardiac electrophysiological activity of 2- and 3-[(substituted phenyl)alkyl]quinuclidines. Structure-activity relationships” (1987).
Where “and” joins values, the source holds several entries; their conditions need not be identical. Identical values can stand only once.

Key:
Canis familiaris [1] = species: Canis familiaris; experiment: In vitro electrophysiological evaluation in canine cardiac Purkinje fibres reported as percent change Vmax concentration range of 0.1-100 uM; Minimal (<IO%increase or a decrease in CT); assay type: functional; conditions: Canis lupus familiaris; Purkinje fiber
Procedure, shortened: (§1)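 Canine cardiac Purkinje fibres, intracellular microelectrode recording, paced at a basic cycle length of 1 s. APD95 and Vmax read simultaneously. Compound: 10 mM stock in deionized water, diluted into Tyrode's solution, tested over the stated concentration range. Each fibre used once as its own control. Result is % change from control, given at 10 µM or as the maximum with its concentration. M = <10% decrease or an increase in Vmax.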

Canis familiaris [2] = species: Canis familiaris; experiment: In vitro electrophysiological evaluation in canine cardiac Purkinje fibres reported as percent change Vmax concentration range of 0.1-10 uM; Minimal (<IO%increase or a decrease in CT); assay type: functional; conditions: Canis lupus familiaris; Purkinje fiber; procedure, shortened: as §1
Canis familiaris [3] = species: Canis familiaris; experiment: In vitro electrophysiological evaluation in canine cardiac Purkinje fibres reported as maximum percent change Vmax concentration range of 0.1-10 uM; Minimal (<IO%increase or a decrease in CT); assay type: functional; conditions: Canis lupus familiaris; Purkinje fiber; procedure, shortened: as §1
Canis familiaris [4] = species: Canis familiaris; experiment: In vitro electrophysiological activity in canine cardiac Purkinje fibres given as maximum % change for action potential duration at 0.1-100 uM concentration; assay type: functional, Canis lupus familiaris, Purkinje fiber
Procedure, shortened: (§2)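 Canine cardiac Purkinje fibres, intracellular recording at 1 s basic cycle length, over cumulative concentration ranges. Compound 10 mM stock in deionized water diluted into Tyrode's. Each fibre used once as its own control. Value is the maximum % change from control in APD at 95% repolarization, with the concentration where it occurred; both values given if a biphasic response (>20% reversal) occurred.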

Canis familiaris [5] = species: Canis familiaris; experiment: In vitro electrophysiological activity in canine cardiac Purkinje fibres given as maximum % change for action potential duration at 0.1-10 uM concentration; assay type: functional, Canis lupus familiaris, Purkinje fiber; procedure, shortened: as §2
Canis familiaris [6] = species: Canis familiaris; experiment: In vitro electrophysiological evaluation in canine cardiac Purkinje fibres reported as % change for action potential duration at 0.1-10 uM concentration range; assay type: functional, Canis lupus familiaris, Purkinje fiber; procedure, shortened: as §1
Canis familiaris [7] = species: Canis familiaris; experiment: In vitro electrophysiological evaluation in canine cardiac Purkinje fibres reported as maximum percent change Vmax concentration range of 0.1-100 uM; assay type: functional; conditions: Canis lupus familiaris; Purkinje fiber; procedure, shortened: as §1
Canis familiaris [8] = species: Canis familiaris; experiment: (§3) In vitro electrophysiological evaluation in canine cardiac Purkinje fibres reported as % change for action potential duration at 0.1-100 uM concentration range; assay type: functional, Canis lupus familiaris, Purkinje fiber; procedure, shortened: as §1
Canis familiaris [9] = experiment: Conduction time was determined by intraduodenal administration of two dosages of 10 mg/kg (low dose) of compound in anesthetized dogs. Value was reported for experiment 2; assay type: functional, Canis lupus familiaris
Procedure, shortened: (§4)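 Anesthetized dogs; compound given intraduodenally, generally as two doses, the second a cumulative (high) dose. LV functional refractory period and conduction time measured 15, 30 and 45 min after dosing; heart rate and blood pressure measured during nonpacing intervals. Values are % change from control, given per individual animal. Active if FRP or CT prolonged by ≥12%.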

Canis familiaris [10] = experiment: Conduction time was determined by intraduodenal administration of two dosages of 10 mg/kg(high dose) of compound in anesthetized dogs. Value was reported for experiment 1; assay type: functional, Canis lupus familiaris; procedure, shortened: as §4
Canis familiaris [11] = experiment: Conduction time was determined by intraduodenal administration of two dosages of 20 mg/kg (high dose) of compound in anesthetized dogs. Value was reported for experiment 2; assay type: functional, Canis lupus familiaris; procedure, shortened: as §4
Canis familiaris [12] = experiment: Conduction time was determined by intraduodenal administration of two dosages of 3 mg/kg (low dose) of compound in anesthetized dogs. Value was reported for experiment 1; assay type: functional, Canis lupus familiaris; procedure, shortened: as §4
Canis familiaris [13] = experiment: Heart rate was determined by intraduodenal administration of two dosages of 20 mg/kg of (high dose) compound in anesthetized dogs. Value was reported for experiment 2; assay type: functional, Canis lupus familiaris; procedure, shortened: as §4
Canis familiaris [14] = experiment: Heart rate was determined by intraduodenal administration of two dosages of 3 mg/kg of (low dose) compound in anesthetized dogs. Value was reported for experiment 1; assay type: functional, Canis lupus familiaris; procedure, shortened: as §4
Canis familiaris [15] = experiment: Left ventricular refractory period was determined by intraduodenal administration of two dosages of 20 mg/kg of (high dose) compound in anesthetized dogs. Value was reported for experiment 2; assay type: functional, Canis lupus familiaris, Cardiac ventricle
Canis familiaris [16] = experiment: Heart rate was determined by intraduodenal administration of two dosages of 10 mg/kg of (high dose) compound in anesthetized dogs. Value was reported for experiment 1; assay type: functional, Canis lupus familiaris; procedure, shortened: as §4
Canis familiaris [17] = experiment: Heart rate was determined by intraduodenal administration of two dosages of 10 mg/kg of (low dose) compound in anesthetized dogs. Value was reported for experiment 2; assay type: functional, Canis lupus familiaris; procedure, shortened: as §4
Canis familiaris [18] = experiment: Left ventricular refractory period was determined by intraduodenal administration of two dosages of 10 mg/kg of (high dose) compound in anesthetized dogs. Value was reported for experiment 1; assay type: functional, Canis lupus familiaris, Cardiac ventricle
Procedure, shortened: (§5)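 Anesthetized dogs received two intraduodenal doses, the second cumulative (low dose/high dose). Left ventricular FRP and CT were measured 15, 30 and 45 min after dosing. Heart rate and mean blood pressure were taken during nonpacing intervals. Values are percent change from control. The vehicle was 5% dextrose in water/tragacanth. Activity was defined as ≥12% prolongation of FRP or CT.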

Canis familiaris [19] = experiment: Left ventricular refractory period was determined by intraduodenal administration of two dosages of 10 mg/kg of (low dose) compound in anesthetized dogs. Value was reported for experiment 2; assay type: functional, Canis lupus familiaris, Cardiac ventricle; procedure, shortened: as §5
Canis familiaris [20] = experiment: Left ventricular refractory period was determined by intraduodenal administration of two dosages of 3 mg/kg of (low dose) compound in anesthetized dogs. Value was reported for experiment 1; assay type: functional, Canis lupus familiaris, Cardiac ventricle; procedure, shortened: as §5
Canis familiaris [21] = experiment: Left ventricular refractory period was determined by intravenous administration of two dosages of 3 mg/kg of compound in anesthetized dogs. Value was reported for experiment 1; assay type: functional, Canis lupus familiaris, Cardiac ventricle
Canis familiaris [22] = experiment: Left ventricular refractory period was determined by intravenous administration of two dosages of 3 mg/kg of compound in anesthetized dogs. Value was reported for experiment 2; assay type: functional, Canis lupus familiaris, Cardiac ventricle
Canis familiaris [23] = experiment: Mean arterial blood pressure was determined by intraduodenal administration of two dosages of 10 mg/kg of (high dose) compound in anesthetized dogs. Value was reported for experiment 1; assay type: functional, Canis lupus familiaris; procedure, shortened: as §5
Canis familiaris [24] = experiment: Mean arterial blood pressure was determined by intraduodenal administration of two dosages of 20 mg/kg of (high dose) compound in anesthetized dogs. Value was reported for experiment 2; assay type: functional, Canis lupus familiaris
Canis familiaris [25] = experiment: Mean arterial blood pressure was determined by intraduodenal administration of two dosages of 3 mg/kg of (low dose) compound in anesthetized dogs. Value was reported for experiment 1; assay type: functional, Canis lupus familiaris; procedure, shortened: as §5
Canis familiaris [26] = species: Canis familiaris; experiment: In vitro electrophysiological evaluation in canine cardiac Purkinje fibres reported as percent change Vmax concentration range of 0.1-100 uM; assay type: functional; conditions: Canis lupus familiaris; Purkinje fiber; procedure, shortened: as §1
Canis familiaris [27] = species: Canis familiaris; experiment: In vitro electrophysiological evaluation in canine cardiac Purkinje fibres reported as maximum percent change Vmax concentration range of 0.1-100 uM; Minimal (<IO%increase or a decrease in CT); assay type: functional; conditions: Canis lupus familiaris; Purkinje fiber; procedure, shortened: as §1
Canis familiaris [28] = species: Canis familiaris; experiment: as §3; assay type: functional, Canis lupus familiaris, Purkinje fiber; procedure, shortened: as §1; remark: listed apart in the source
Canis familiaris [29] = experiment: Effective dose administered intravenously to elicit Antiarrhythmic efficacy in anesthetized dogs was reported. Value in parenthesis indicates no. of animals effective at that dose.; assay type: functional, Canis lupus familiaris, Heart
Procedure, shortened: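 Dogs are anesthetized and the chest reopened. Stimulating and recording electrodes go on the myocardium. Reproducible PES-induced sustained VT or VF is confirmed first; SVT is ended by burst pacing and VF by DC countershock. Compound is given iv in 0.9% saline and inducibility retested. A dose counts as effective when SVT/VF cannot be reinduced in two of three animals.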

Canis familiaris [30] = experiment: Mean arterial blood pressure was determined by intraduodenal administration of two dosages of 10 mg/kg of (low dose) compound in anesthetized dogs. Value was reported for experiment 2; assay type: functional, Canis lupus familiaris

CCCCCCC[N+]12CCC(CC1)C(CCc1ccc(Cl)cc1)C2.[Br-] (configuration not stated)
Vmax (Canis familiaris [1]): < 10% | Vmax (Canis familiaris [2]): < 10% | Vmax (Canis familiaris [3]): < 10% | APD95 (Canis familiaris [4]): 23% | APD95 (Canis familiaris [5]): 26% | APD95 (Canis familiaris [6]): 23% | Vmax (Canis familiaris [7]): -58% | APD95 (Canis familiaris [8]): 22%

Cl.Clc1ccc(C/C=C2\CN3CCC2CC3)cc1
CT (Canis familiaris [9]): 0% | CT (Canis familiaris [10]): 3% | CT (Canis familiaris [11]): -4% | CT (Canis familiaris [12]): 0% | HR (Canis familiaris [13]): 1% | HR (Canis familiaris [14]): -2% | LV FRP (Canis familiaris [15]): 2% | HR (Canis familiaris [16]): 4% | HR (Canis familiaris [17]): -1% | LV FRP (Canis familiaris [18]): 3% | LV FRP (Canis familiaris [19]): 3% | LV FRP (Canis familiaris [20]): 5% | LV FRP (Canis familiaris [21]): 17% | LV FRP (Canis familiaris [22]): 15% | Mean blood pressure (Canis familiaris [23]): 25% | Mean blood pressure (Canis familiaris [24]): 12% | Mean blood pressure (Canis familiaris [25]): 19% | Vmax (Canis familiaris [26]): -12% | Vmax (Canis familiaris [1]): < 10% | Vmax (Canis familiaris [2]): < 10% | APD95 (Canis familiaris [4]): 35% and 50% | APD95 (Canis familiaris [5]): 29% | APD95 (Canis familiaris [6]): 29% | Vmax (Canis familiaris [7]): -59% | Vmax (Canis familiaris [27]): < 10% | APD95 (Canis familiaris [8]): 50% | APD95 (Canis familiaris [28]): 16% | Effective dose (Canis familiaris [29]): 0.1 mg/kg and 0.3 mg/kg | Mean blood pressure (Canis familiaris [30]): 12%
